Results pooled from the literature.
ADRA2A: Alpha-2A adrenergic receptor (ADRA2A, Homo sapiens, UniProt P08913)
SLC18A2: Synaptic vesicular amine transporter (SLC18A2, Homo sapiens, UniProt Q05940)
LATS1: Serine/threonine-protein kinase LATS1 (LATS1, Homo sapiens, UniProt O95835)

| Structure (SMILES) | target | test | conditions | measurement | value |
| --- | --- | --- | --- | --- | --- |
| Cc1cc(Oc2ncccc2CN2CCN(CCc3ccccc3)CC2)ccc1-c1c(C)c(=O)[nH]c(=O)n1C | ADRA2A | ligand displacement, radioligand |  | Ki | 2540 nM |
| O=C(c1ccc(OCCN2CCCCC2)cc1)c1c(-c2ccc(O)cc2)sc2cc(O)ccc12 | SLC18A2 | transporter uptake, inhibitor, radiometric | cell membranes | IC50 | 127 nM |
| Cc1cc(Oc2ncccc2CN2CCN(c3cccc4ccccc34)CC2)ccc1-c1c(C)c(=O)[nH]c(=O)n1C | ADRA2A | ligand displacement, radioligand |  | Ki | 186 nM |
| O=C1Cc2cc(CCN3CCN(c4nsc5ccccc45)CC3)c(Cl)cc2N1 | SLC18A2 | transporter uptake, inhibitor, radiometric | cell membranes | IC50 | 15 nM |
| Nc1nc2c(ncn2COCCO)c(=O)[nH]1 | Carbonic anhydrase 2 (CA2, Homo sapiens, UniProt P00918) | enzyme activity, inhibitor, absorbance | pH 7.4 | IC50 | 13800 nM |
| CC(C)NCC(O)COc1ccc(COCCOC(C)C)cc1 (stereo not drawn) | SLC18A2 | transporter uptake, inhibitor |  | IC50 | 7540 nM |
| O=C(O)c1cc2ccc(C#CC3(O)CCCCC3)cc2n1-c1ccccc1 | Microphthalmia-associated transcription factor (Homo sapiens, UniProt O75030) | binding, ITC |  | Kd | 13400 nM |
| CN(C)CCC(c1ccccc1)c1ccccn1 (stereo not drawn) | Carbonic anhydrase 1 (CA1, Homo sapiens, UniProt P00915) | enzyme activity, inhibitor, absorbance | pH 7.4 | IC50 | 20400 nM |
| Cc1cc(Oc2ncccc2CN2CCN(c3ccccc3)CC2)ccc1-c1c(C)c(=O)[nH]c(=O)n1C | ADRA2A | cAMP, agonist, luciferase |  | EC50 | 10700 nM |
| Cc1cc(-c2ccnc3[nH]cc(F)c23)cc(F)c1[C@@]1(O)[C@H](C)CN(C(=O)CN)C[C@@H]1C | LATS1 | target engagement in cells, BRET |  | IC50 | 6.1 nM |
| CC(C)(C)NC(=O)C1CCN(Cc2cccc(NC(=O)c3ccc(F)cc3)c2)CC1 | Atypical chemokine receptor 3 (ACKR3, Homo sapiens, UniProt P25106) | β-arrestin recruitment, agonist, luciferase |  | EC50 | 10 nM |
| O=C(CCCN1CCC(O)(c2ccc(Br)cc2)CC1)c1ccc(F)cc1 | SLC18A2 | transporter uptake, inhibitor |  | IC50 | 92 nM |
| CC1CNCCC1(O)c1ccc(-c2ccnc3[nH]cc(F)c23)cc1 (stereo not drawn) | LATS1 | enzyme activity, inhibitor, radiometric |  | IC50 | 9.8 nM |
| Cc1cc(Oc2ncccc2CN2CCN(c3cccc(F)c3)CC2)ccc1-c1c(C)c(=O)[nH]c(=O)n1C | ADRA2A | ligand displacement, radioligand |  | Ki | 88.7 nM |
| Cc1cnc(Nc2ccc(OCCN3CCCC3)cc2)nc1Nc1cccc(S(=O)(=O)NC(C)(C)C)c1 | SLC18A2 | transporter uptake, inhibitor, radiometric | cell membranes | IC50 | 418 nM |
| Cc1cc(-c2ccnc3[nH]cc(F)c23)cc(F)c1[C@@]1(O)[C@H](C)CN(C2CCS(=O)(=O)CC2)C[C@@H]1C | LATS1 | binding, TR-FRET |  | Kd | 2.5 nM |
| CN(C)CCCN1c2ccccc2Sc2ccc(Cl)cc21 | SLC18A2 | transporter uptake, inhibitor |  | IC50 | 3400 nM |
| Cc1ccc(N2CCN(Cc3cccnc3Oc3ccc(-c4c(C)c(=O)[nH]c(=O)n4C)c(C)c3)CC2)cc1C | ADRA2A | ligand displacement, radioligand |  | Ki | 546 nM |
| Clc1ccc(C2(c3ccc(-c4ccnc5[nH]ccc45)cc3)CCNCC2)cc1 | LATS1 | target engagement in cells, BRET |  | IC50 | 2230 nM |
| Cc1cc(Oc2ncccc2CN2CCN(c3ccc(C(F)(F)F)cn3)CC2)ccc1-c1c(C)c(=O)[nH]c(=O)n1C | ADRA2A | ligand displacement, radioligand |  | Ki | 1280 nM |
| CC(C)C[C@H](NC(=O)[C@H](CC(C)C)NC(=O)[C@H](Cc1c[nH]c2ccccc12)NC(=O)[C@H](CCC(N)=O)NC(=O)[C@@H](NC(=O)[C@H](Cc1ccccc1)NC(=O)[C@H](CC(=O)O)NC(=O)[C@H](CCC(N)=O)NC(=O)[C@H](C)NC(=O)[C@H](C)NC(=O)[C@H](CCCNC(=N)N)NC(=O)[C@H](CCC(=O)O)NC(=O)[C@H](CC(=O)O)NC(=O)[C@H](CC(C)C)NC(=O)[C@H](Cc1ccc(O)cc1)NC(=O)[C@H](CCCCN)NC(=O)[C@H](CO)NC(=O)[C@H](Cc1ccc(O)cc1)NC(=O)[C@H](CC(=O)O)NC(=O)[C@H](CO)NC(=O)[C@@H](NC(=O)[C@H](Cc1ccccc1)NC(=O)[C@@H](NC(=O)CNC(=O)[C@H](CCC(N)=O)NC(=O)C(C)(C)NC(=O)[C@@H](N)Cc1c[nH]cn1)[C@@H](C)O)[C@@H](C)O)C(C)C)C(=O)N[C@@H](CC(=O)O)C(=O)NCC(=O)NCC(=O)N1CCC[C@H]1C(=O)N[C@@H](CO)C(=O)N[C@@H](CC(C)C)C(=O)N[C@@H](CCCNC(=N)N)C(=O)N[C@@H](Cc1c[nH]cn1)C(=O)N[C@@H](Cc1ccc(O)cc1)C(=O)N[C@@H](CC(C)C)C(=O)N[C@@H](CC(N)=O)C(=O)N[C@@H](CC(C)C)C(=O)N[C@H](C(=O)N[C@H](C(=O)N[C@@H](CCCNC(=N)N)C(=O)N[C@@H](CCC(N)=O)C(=O)N[C@@H](CCCNC(=N)N)C(=O)N[C@@H](Cc1ccc(O)cc1)C(N)=O)[C@@H](C)O)C(C)C | Gastric inhibitory polypeptide receptor (GIPR, Homo sapiens, UniProt P48546) | reporter gene, agonist, luciferase |  | EC50 | 0.28 nM |
